Assay results: ChEMBL document CHEMBL4138297, “N-Leucinyl Benzenesulfonamides as Structurally Simplified Leucyl-tRNA Synthetase Inhibitors” (ACS Med Chem Lett, 2018)
Converted amounts (≈) assume the structure as drawn. The source made the active and inactive calls. No cut-off for these calls is given here.

What was measured:
[1] = molecular target: T1, Leucyl-tRNA synthetase, putative (Trypanosoma brucei brucei (strain 927/4 GUTat10.1), UniProt Q386D9); test: Inhibition of Trypanosoma brucei LeuRS assessed as reduction in protein synthesis pretreated for 20 mins in presence of [14C]Leu followed by ATP addition measured after 15 mins by scintillation counting method
T1 sequence (Q386D9 whole entry): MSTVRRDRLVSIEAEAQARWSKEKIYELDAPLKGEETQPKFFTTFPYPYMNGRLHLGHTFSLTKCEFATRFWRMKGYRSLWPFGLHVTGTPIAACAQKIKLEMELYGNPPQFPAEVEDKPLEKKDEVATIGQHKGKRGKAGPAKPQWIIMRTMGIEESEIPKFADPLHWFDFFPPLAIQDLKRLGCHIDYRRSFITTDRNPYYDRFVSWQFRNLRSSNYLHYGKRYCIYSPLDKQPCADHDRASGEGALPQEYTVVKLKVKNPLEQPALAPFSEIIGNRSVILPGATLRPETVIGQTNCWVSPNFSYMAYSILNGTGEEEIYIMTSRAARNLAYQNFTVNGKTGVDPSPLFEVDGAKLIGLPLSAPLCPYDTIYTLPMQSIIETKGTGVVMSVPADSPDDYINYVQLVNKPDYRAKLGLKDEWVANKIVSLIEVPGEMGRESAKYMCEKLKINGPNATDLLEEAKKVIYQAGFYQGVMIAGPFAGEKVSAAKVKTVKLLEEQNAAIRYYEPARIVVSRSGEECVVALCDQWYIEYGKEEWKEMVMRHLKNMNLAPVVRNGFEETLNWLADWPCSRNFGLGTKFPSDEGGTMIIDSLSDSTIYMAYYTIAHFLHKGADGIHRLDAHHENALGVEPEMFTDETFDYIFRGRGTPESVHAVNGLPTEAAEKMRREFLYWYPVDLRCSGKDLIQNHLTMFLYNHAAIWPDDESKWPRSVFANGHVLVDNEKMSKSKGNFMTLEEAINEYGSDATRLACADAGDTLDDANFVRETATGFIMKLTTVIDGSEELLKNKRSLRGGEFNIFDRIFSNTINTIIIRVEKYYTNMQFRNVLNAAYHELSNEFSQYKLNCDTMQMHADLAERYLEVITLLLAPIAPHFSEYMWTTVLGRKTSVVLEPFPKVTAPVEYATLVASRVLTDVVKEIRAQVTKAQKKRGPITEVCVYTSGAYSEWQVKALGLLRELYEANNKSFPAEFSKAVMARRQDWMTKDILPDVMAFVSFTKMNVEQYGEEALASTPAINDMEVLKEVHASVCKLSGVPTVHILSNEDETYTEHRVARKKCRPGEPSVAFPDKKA

[2] = molecular target: T2, Leucine--tRNA ligase, cytoplasmic (Homo sapiens, UniProt Q9P2J5); test: Inhibition of human cytoplasmic LeuRS assessed as reduction in protein synthesis measured after 10 mins in presence of [3H]Leu by scintillation counting method
Leucine--tRNA ligase [3] = molecular target: T3, Leucine--tRNA ligase (Staphylococcus aureus (strain NCTC 8325), UniProt Q2FXH2); test: Inhibition of Staphylococcus aureus LeuRS expressed in Escherichia coli M15 cells assessed as reduction in ATP consumption
T3 sequence (Q2FXH2 whole entry): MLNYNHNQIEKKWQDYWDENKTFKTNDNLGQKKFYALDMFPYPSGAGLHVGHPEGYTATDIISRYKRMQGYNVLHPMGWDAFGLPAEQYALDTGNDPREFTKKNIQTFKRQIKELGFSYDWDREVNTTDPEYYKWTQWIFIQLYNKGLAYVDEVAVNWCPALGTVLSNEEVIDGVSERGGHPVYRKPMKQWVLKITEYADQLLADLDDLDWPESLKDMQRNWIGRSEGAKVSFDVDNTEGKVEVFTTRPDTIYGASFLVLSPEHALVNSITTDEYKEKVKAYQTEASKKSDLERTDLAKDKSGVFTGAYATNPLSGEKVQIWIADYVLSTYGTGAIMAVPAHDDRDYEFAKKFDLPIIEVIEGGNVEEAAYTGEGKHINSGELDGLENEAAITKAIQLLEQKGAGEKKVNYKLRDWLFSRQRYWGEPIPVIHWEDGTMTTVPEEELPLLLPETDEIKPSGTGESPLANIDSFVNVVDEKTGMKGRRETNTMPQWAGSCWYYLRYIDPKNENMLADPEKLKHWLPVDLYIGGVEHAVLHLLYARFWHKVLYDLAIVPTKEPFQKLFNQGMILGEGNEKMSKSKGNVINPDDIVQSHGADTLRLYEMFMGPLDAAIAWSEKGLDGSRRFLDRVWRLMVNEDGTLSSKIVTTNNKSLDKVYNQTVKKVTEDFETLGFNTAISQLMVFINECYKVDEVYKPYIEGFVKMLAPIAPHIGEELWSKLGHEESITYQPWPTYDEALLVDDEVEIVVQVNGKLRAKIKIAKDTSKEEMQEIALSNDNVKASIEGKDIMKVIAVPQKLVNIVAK

Leucine--tRNA ligase [4] = molecular target: T4, Leucine--tRNA ligase (Escherichia coli (strain K12), UniProt P07813); test: Displacement of IK-698 from Escherichia coli LeuRS by isothermal titration calorimetric calorimetry
[5] = molecular target: T2, Leucine--tRNA ligase, cytoplasmic; test: Inhibition of human LeuRS assessed as reduction in ATP consumption
Leucine--tRNA ligase [6] = molecular target: T4, Leucine--tRNA ligase; test: Inhibition of Escherichia coli LeuRS expressed in Escherichia coli M15 cells assessed as reduction in ATP consumption
Escherichia coli [7] = test: Antibacterial activity against Escherichia coli BW25113 harboring AcrB deletion mutant after 18 hrs by broth microdilution method; assay type: functional, organism-based
Method in brief: (§1)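 MIC (ug/mL) against single-gene deletion derivatives of the standard laboratory E. coli strain BW25113 lacking multidrug efflux components (ΔacrA, ΔacrB, ΔtolC). The parent BW25113 strain was tested alongside.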

Escherichia coli [8] = test: Antibacterial activity against Escherichia coli BW25113 harboring tolC deletion mutant after 18 hrs by broth microdilution method; assay type: functional, organism-based; method in brief: as §1
Escherichia coli [9] = test: Antibacterial activity against Escherichia coli BW25113 harboring AcrA deletion mutant after 18 hrs by broth microdilution method; assay type: functional, organism-based; method in brief: as §1
Escherichia coli [10] = test: Antibacterial activity against Escherichia coli ATCC 25922 after 18 hrs by broth microdilution method; assay type: functional; details: ATCC 25922, 18 h
Enterobacter cloacae = test: Antibacterial activity against Enterobacter cloacae clinical isolate after 18 hrs by broth microdilution method; assay type: functional
Leucine--tRNA ligase [11] = molecular target: T4, Leucine--tRNA ligase; test: Binding affinity to Escherichia coli LeuRS by isothermal titration calorimetric calorimetry
Acinetobacter baumannii = test: Antibacterial activity against Acinetobacter spp ATCC 19606 after 18 hrs by broth microdilution method; assay type: functional; details: ATCC 19606 = CIP 70.34 = JCM 6841, 18 h
Klebsiella pneumoniae = test: Antibacterial activity against Klebsiella pneumoniae clinical isolate after 18 hrs by broth microdilution method; assay type: functional
Escherichia coli [12] = test: Antibacterial activity against Escherichia coli BW25113 after 18 hrs by broth microdilution method; assay type: functional; details: BW25113, 18 h
Method in brief: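 Standard laboratory E. coli strain BW25113, wild type for efflux; MIC recorded in ug/mL. The same susceptibility testing was also run on BW25113 derivatives deleted for the multidrug efflux components tolC, acrA or acrB.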

Pseudomonas aeruginosa = test: Antibacterial activity against Pseudomonas aeruginosa PAO1 after 18 hrs by broth microdilution method; assay type: functional; details: PAO1, 18 h
Staphylococcus aureus = test: Antibacterial activity against Staphylococcus aureus JE2 after 18 hrs by broth microdilution method; assay type: functional; details: JE2, 18 h

T4 sequence (P07813 whole entry): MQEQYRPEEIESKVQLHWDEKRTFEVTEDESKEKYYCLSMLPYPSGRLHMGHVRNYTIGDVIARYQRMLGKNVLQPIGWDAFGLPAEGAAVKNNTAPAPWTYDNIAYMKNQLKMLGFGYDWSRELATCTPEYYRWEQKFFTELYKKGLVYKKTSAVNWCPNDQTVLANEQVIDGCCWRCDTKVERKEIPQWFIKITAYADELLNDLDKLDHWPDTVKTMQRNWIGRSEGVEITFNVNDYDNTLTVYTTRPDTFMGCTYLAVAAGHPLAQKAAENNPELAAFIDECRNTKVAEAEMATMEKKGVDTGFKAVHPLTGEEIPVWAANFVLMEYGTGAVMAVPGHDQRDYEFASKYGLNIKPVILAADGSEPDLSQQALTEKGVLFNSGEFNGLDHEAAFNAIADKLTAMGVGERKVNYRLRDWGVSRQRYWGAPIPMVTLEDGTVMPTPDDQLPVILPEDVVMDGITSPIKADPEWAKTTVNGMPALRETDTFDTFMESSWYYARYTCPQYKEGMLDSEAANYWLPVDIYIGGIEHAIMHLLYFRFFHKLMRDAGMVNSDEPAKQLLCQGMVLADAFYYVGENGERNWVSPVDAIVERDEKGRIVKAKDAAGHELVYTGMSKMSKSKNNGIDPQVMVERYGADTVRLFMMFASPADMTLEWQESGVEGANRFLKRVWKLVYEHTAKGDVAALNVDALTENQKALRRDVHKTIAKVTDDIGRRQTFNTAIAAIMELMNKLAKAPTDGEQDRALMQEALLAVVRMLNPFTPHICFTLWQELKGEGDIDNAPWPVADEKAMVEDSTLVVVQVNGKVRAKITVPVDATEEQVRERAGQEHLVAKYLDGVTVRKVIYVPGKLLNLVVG
T2 sequence (Q9P2J5 whole entry): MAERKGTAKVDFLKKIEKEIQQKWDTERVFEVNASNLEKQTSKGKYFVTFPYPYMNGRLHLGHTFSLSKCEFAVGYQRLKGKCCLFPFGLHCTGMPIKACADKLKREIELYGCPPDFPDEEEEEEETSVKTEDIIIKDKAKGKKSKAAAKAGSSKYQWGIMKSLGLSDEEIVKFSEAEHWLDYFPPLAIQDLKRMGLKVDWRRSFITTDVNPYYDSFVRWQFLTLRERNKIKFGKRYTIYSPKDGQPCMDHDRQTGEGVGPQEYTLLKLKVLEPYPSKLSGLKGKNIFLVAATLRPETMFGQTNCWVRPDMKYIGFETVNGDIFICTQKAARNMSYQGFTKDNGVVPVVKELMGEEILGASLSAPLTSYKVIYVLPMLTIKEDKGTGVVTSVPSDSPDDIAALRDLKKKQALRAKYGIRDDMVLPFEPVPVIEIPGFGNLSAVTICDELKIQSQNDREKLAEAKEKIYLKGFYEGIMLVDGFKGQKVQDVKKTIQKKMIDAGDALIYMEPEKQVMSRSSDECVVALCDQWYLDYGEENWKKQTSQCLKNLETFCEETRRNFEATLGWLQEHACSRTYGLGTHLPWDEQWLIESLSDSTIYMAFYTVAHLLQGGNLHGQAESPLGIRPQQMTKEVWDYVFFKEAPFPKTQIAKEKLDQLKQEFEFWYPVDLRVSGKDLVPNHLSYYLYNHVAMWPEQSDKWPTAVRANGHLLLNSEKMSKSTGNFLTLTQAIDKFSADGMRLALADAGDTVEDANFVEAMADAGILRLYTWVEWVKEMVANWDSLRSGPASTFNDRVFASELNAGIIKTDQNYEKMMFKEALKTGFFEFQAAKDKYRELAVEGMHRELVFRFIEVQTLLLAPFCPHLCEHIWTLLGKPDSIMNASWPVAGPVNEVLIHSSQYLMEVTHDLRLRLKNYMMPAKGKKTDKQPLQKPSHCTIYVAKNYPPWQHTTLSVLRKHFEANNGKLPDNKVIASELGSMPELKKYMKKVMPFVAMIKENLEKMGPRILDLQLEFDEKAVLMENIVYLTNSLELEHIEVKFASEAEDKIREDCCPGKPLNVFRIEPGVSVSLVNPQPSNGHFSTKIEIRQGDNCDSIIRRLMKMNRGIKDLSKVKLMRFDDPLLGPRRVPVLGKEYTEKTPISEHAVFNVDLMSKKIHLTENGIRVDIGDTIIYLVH

| SMILES | IC50 (Leucine--tRNA ligase [3]) | Kd (Leucine--tRNA ligase [4]) | IC50 [5] | IC50 (Leucine--tRNA ligase [6]) | further results |
| --- | --- | --- | --- | --- | --- |
| CC(C)C[C@H](N)C(=O)NS(=O)(=O)c1cccc(NC(=S)NC(=O)COc2ccc(Br)cc2Cl)c1 |  |  |  |  | IC50 [1]: 1100 nM; IC50 [2]: 4500 nM |
| CC(C)C[C@H](N)C(=O)NS(=O)(=O)c1ccc2ccccc2c1 |  | 64 nM | 220 nM |  |  |
| Cc1cc(-c2cccc(S(=O)(=O)NC(=O)[C@@H](N)CC(C)C)c2)ncn1 | 2700 nM | 22 nM | 2000 nM | 47 nM |  |
| Cc1cc(-c2cccc(S(=O)(=O)NC(=O)[C@@H](N)CC(C)C)c2)nc(N)n1 | 4400 nM | 10 nM | 160 nM | 41 nM | Activity (Escherichia coli [7]): Active; Activity (Escherichia coli [8]): Active; Activity (Escherichia coli [9]): Active |
| CC(C)C[C@H](N)C(=O)NS(=O)(=O)c1cccc(-c2ccnc(N)n2)c1 | 9200 nM | 14.5 nM | 3900 nM |  |  |
| CC(C)C[C@H](N)C(=O)NS(=O)(=O)c1cccc(-c2cc(-c3ccccc3)nc(N)n2)c1 | 3600 nM | 56 nM | 33 nM | 224 nM |  |
| CC(C)C[C@H](N)C(=O)NS(=O)(=O)c1ccccc1 |  |  | 1100 nM |  | MIC (Escherichia coli [10]): 8 µg/mL (≈ 29.6 µM); MIC (Enterobacter cloacae): 128 µg/mL (≈ 473 µM); Kd (Leucine--tRNA ligase [11]): 92.9 nM; Activity (Escherichia coli [8]): Active; MIC (Acinetobacter baumannii): 64 µg/mL (≈ 237 µM); MIC (Klebsiella pneumoniae): 64 µg/mL (≈ 237 µM); MIC (Escherichia coli [12]): > 128 µg/mL; MIC (Pseudomonas aeruginosa): 64 µg/mL (≈ 237 µM); MIC (Staphylococcus aureus): > 256 µg/mL |

Continued by falling Kd (Leucine--tRNA ligase [4]), values first:

| IC50 (Leucine--tRNA ligase [3]) | Kd (Leucine--tRNA ligase [4]) | IC50 [5] | IC50 (Leucine--tRNA ligase [6]) | SMILES | further results |
| --- | --- | --- | --- | --- | --- |
| 1700 nM | 13.9 nM | 850 nM | 23 nM | CC(C)C[C@H](N)C(=O)NS(=O)(=O)c1cccc(-c2cccc(N)n2)c1 |  |
| 650 nM | 12.8 nM | 490 nM | 14 nM | CC(C)C[C@H](N)C(=O)NS(=O)(=O)c1cccc(-c2ccnc(N)c2)c1 |  |
| 920 nM | 10.9 nM | 1200 nM |  | CC(C)C[C@H](N)C(=O)NS(=O)(=O)c1cccc(-c2ccncc2)c1 |  |
| 640 nM | 10.2 nM | 3400 nM |  | CC(C)C[C@H](N)C(=O)NS(=O)(=O)c1cccc(-c2ccccc2)c1 |  |
